In ChEMBL document CHEMBL1909506, “Synthesis and anti-tumor activities of N'-benzylidene-2-(4-oxothieno[2,3-d]pyrimidin-3(4H)-yl)acetohydrazone derivatives” (Bioorg Med Chem Lett, 2011):
Calls of active or inactive are those of the source. The calls are words filed in the database; no cut-off is given here.

Legend:
[1] = biological target: Induced myeloid leukemia cell differentiation protein Mcl-1 (Homo sapiens) (UniProt Q07820); experiment: Inhibition of mouse/human MCL1 expressed in Escherichia coli BL21 at 1 uM to 50 uM using FAM-labeled Bid-BH3 as tracer by fluorescence polarization assay
A549 [2] = experiment: Cytotoxicity against human A549 cells assessed as growth inhibition at 20 uM after 48 hrs by MTT assay; format: functional; settings: for inhibition of growth at 20 µM: A549, 48 h, read-out: GI
Summary of the method: (§1)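 Single-concentration screen at 20 µM. Cell growth inhibition read by standard MTT assay after 48 h treatment and expressed as inhibition ratio.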

MDA-MB-231 [3] = experiment: Cytotoxicity against human MDA-MB-231 cells assessed as growth inhibition at 20 uM after 48 hrs by MTT assay; format: functional; settings: for inhibition of growth at 20 µM: MDA-MB-231, 48 h, read-out: GI
Summary of the method: as §1

HeLa [4] = experiment: Cytotoxicity against human HeLa cells assessed as growth inhibition at 20 uM after 48 hrs by MTT assay; format: functional; settings: for inhibition of growth at 20 µM: read-out: GI
Summary of the method: as §1

HEK-293T = experiment: Cytotoxicity against human HEK293T cells assessed as growth inhibition after 48 hrs by MTT assay; format: cell-based
Summary of the method: (§2)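 Dose-response MTT assay, 48 h exposure. Compounds run at multiple concentrations; IC50 taken as the concentration giving 50% growth inhibition. HEK-293T (human embryonic kidney cells transformed with adenovirus 5 DNA and SV40 large T-antigen) served as the normal-cell model.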

HeLa [5] = experiment: Induction of apoptosis in human HeLa cells assessed as increase in level of cleaved caspase-3 at 20 uM after 12 hrs by immunoblotting; format: functional, cell-based
HeLa [6] = experiment: Cytotoxicity against human HeLa cells assessed as growth inhibition after 48 hrs by MTT assay; format: functional, cell-based
Summary of the method: as §2

HeLa [7] = experiment: Induction of apoptosis in human HeLa cells assessed as increase in level of cleaved PARP at 20 uM after 12 hrs by immunoblotting; format: functional, cell-based
HeLa [8] = experiment: Induction of apoptosis in human HeLa cells assessed as sub-diploid DNA content at 20 uM after 24 hrs using PI staining by flow cytometry (reference value: 6%); format: functional
MDA-MB-231 [9] = experiment: Cytotoxicity against human MDA-MB-231 cells assessed as growth inhibition after 48 hrs by MTT assay; format: functional, cell-based; settings: for IC50: MDA-MB-231, 48 h
Summary of the method: as §2

A549 [10] = experiment: Cytotoxicity against human A549 cells assessed as growth inhibition after 48 hrs by MTT assay; format: functional, cell-based; settings: for IC50: A549, 48 h
Summary of the method: as §2

[11] = biological target: Induced myeloid leukemia cell differentiation protein Mcl-1 (Homo sapiens) (UniProt Q07820); experiment: Inhibition of mouse/human MCL1 expressed in Escherichia coli BL21 at 50 uM using FAM-labeled Bid-BH3 as tracer by fluorescence polarization assay

SMILES	inhibition [1]	growth inhibition (GI) (A549 [2])	growth inhibition (GI) (MDA-MB-231 [3])	growth inhibition (GI) (HeLa [4])	inhibition of growth at 20 µM (A549 [2]) [%]	inhibition of growth at 20 µM (MDA-MB-231 [3]) [%]	inhibition of growth at 20 µM (HeLa [4]) [%]	further results
N#Cc1ccc(/C=N/NC(=O)Cn2cnc3scc(-c4ccccc4)c3c2=O)cc1	inactive	inactive	inactive	inactive				
O=C(Cn1cnc2scc(-c3ccc(Cl)cc3)c2c1=O)N/N=C/c1ccc(O)c(O)c1	inactive	inactive	inactive	inactive				
O=C(Cn1cnc2scc(-c3ccc4ccccc4c3)c2c1=O)N/N=C/c1cccc([N+](=O)[O-])c1	inactive	inactive	inactive	inactive				
O=C(Cn1cnc2scc(-c3ccccc3)c2c1=O)N/N=C/c1ccccc1O	inactive				26	30	31	
O=C(Cn1cnc2scc(-c3ccc(Cl)cc3)c2c1=O)N/N=C/c1cccc([N+](=O)[O-])c1	inactive	inactive	inactive	inactive				
O=C(Cn1cnc2scc(-c3ccc4ccccc4c3)c2c1=O)N/N=C/c1ccc(Cl)c([N+](=O)[O-])c1	inactive				69	55	69	IC50 (HEK-293T): > 50 µM; Activity (HeLa [5]): Active; IC50 (HeLa [6]): 24 µM; growth inhibition (GI) (HeLa [6]): Dose-dependent effect; Activity (HeLa [7]): Active; Activity (HeLa [8]): 20%; growth inhibition (GI) (MDA-MB-231 [9]): Dose-dependent effect; IC50 (MDA-MB-231 [9]): 20 µM; growth inhibition (GI) (A549 [10]): Dose-dependent effect; IC50 (A549 [10]): 13 µM
O=C(Cn1cnc2sc3c(c2c1=O)CCCC3)N/N=C/c1ccccc1O	inactive				18	29	34	IC50 (HEK-293T): > 50 µM; IC50 (HeLa [6]): 40 µM; IC50 (MDA-MB-231 [9]): 16 µM; IC50 (A549 [10]): > 50 µM
O=C(Cn1cnc2sc3c(c2c1=O)CCCCC3)N/N=C/c1ccc(Cl)c(F)c1	inactive				43	28	50	
Cc1csc2ncn(CC(=O)N/N=C/c3ccc(Cl)c([N+](=O)[O-])c3)c(=O)c12	inactive				13	13	18	
Cc1csc2ncn(CC(=O)N/N=C/c3ccc(C#N)cc3)c(=O)c12	inactive	inactive	inactive	inactive				
O=C(Cn1cnc2sc3c(c2c1=O)CCCCC3)N/N=C/c1cccc(O)c1	inactive	inactive	inactive	inactive				
O=C(Cn1cnc2scc(-c3ccc(Cl)cc3)c2c1=O)N/N=C/c1ccccc1O	inactive				48	39	43	
Cc1csc2ncn(CC(=O)N/N=C/c3ccc(Cl)c(F)c3)c(=O)c12	inactive	inactive	inactive	inactive				
O=C(Cn1cnc2scc(-c3ccc(Cl)cc3)c2c1=O)N/N=C/c1ccc(Cl)c(F)c1	inactive	inactive	inactive	inactive				
Cc1csc2ncn(CC(=O)N/N=C/c3ccccc3O)c(=O)c12	inactive	inactive		inactive		30		inhibition [11]: 40%
O=C(Cn1cnc2sc3c(c2c1=O)CCCC3)N/N=C/c1ccc(Cl)c([N+](=O)[O-])c1	inactive				10	38	27	
O=C(Cn1cnc2sc3c(c2c1=O)CCCC3)N/N=C/c1ccc(C(F)(F)F)cc1	inactive				23	30	34	
N#Cc1ccc(/C=N/NC(=O)Cn2cnc3sc4c(c3c2=O)CCCC4)cc1	inactive	inactive	inactive	inactive				

SMILES	inhibition [1]	growth inhibition (GI) (A549 [2])	growth inhibition (GI) (MDA-MB-231 [3])	growth inhibition (GI) (HeLa [4])	inhibition of growth at 20 µM (A549 [2]) [%]	inhibition of growth at 20 µM (MDA-MB-231 [3]) [%]	inhibition of growth at 20 µM (HeLa [4]) [%]	further results
O=C(Cn1cnc2sc3c(c2c1=O)CCC3)N/N=C/c1ccc(Cl)c(F)c1	inactive				47	29	54	
O=C(Cn1cnc2sc3c(c2c1=O)CCCCC3)N/N=C/c1ccccc1O	inactive				29	40	36	
O=C(Cn1cnc2sc3c(c2c1=O)CCCC3)N/N=C/c1ccc(Cl)c(F)c1	inactive				26	39	41	
N#Cc1ccc(/C=N/NC(=O)Cn2cnc3scc(-c4ccc5ccccc5c4)c3c2=O)cc1	inactive	inactive	inactive	inactive				
N#Cc1ccc(/C=N/NC(=O)Cn2cnc3scc(-c4ccc(Cl)cc4)c3c2=O)cc1	inactive	inactive	inactive	inactive				
O=C(Cn1cnc2sc3c(c2c1=O)CCC3)N/N=C/c1ccc(Cl)c([N+](=O)[O-])c1	inactive	inactive				41	34	
O=C(Cn1cnc2scc(-c3ccccc3)c2c1=O)N/N=C/c1ccc(Cl)c(F)c1	inactive	inactive	inactive	inactive				
O=C(Cn1cnc2scc(-c3ccc4ccccc4c3)c2c1=O)N/N=C/c1ccc(O)c(O)c1	inactive	inactive	inactive	inactive				inhibition [11]: 40%
O=C(Cn1cnc2sc3c(c2c1=O)CCC3)N/N=C/c1ccc(O)cc1	inactive				27	25	29	
O=C(Cn1cnc2sc3c(c2c1=O)CCCCC3)N/N=C/c1ccc(O)cc1	inactive	inactive	inactive	inactive				
O=C(Cn1cnc2sc3c(c2c1=O)CCC3)N/N=C/c1ccccc1O	inactive				22	36	23	
N#Cc1ccc(/C=N/NC(=O)Cn2cnc3sc4c(c3c2=O)CCC4)cc1	inactive	inactive	inactive	inactive				
O=C(Cn1cnc2sc3c(c2c1=O)CCC3)N/N=C/c1cccc(O)c1	inactive	inactive	inactive	inactive				
O=C(Cn1cnc2scc(-c3ccc4ccccc4c3)c2c1=O)N/N=C/c1ccccc1O	inactive				44	36	22	
Cc1cc(-c2csc3ncn(CC(=O)N/N=C/c4ccccc4O)c(=O)c23)ccc1Cl	inactive				35	37	33	
N#Cc1ccc(/C=N/NC(=O)Cn2cnc3sc4c(c3c2=O)CCCCC4)cc1	inactive				10	14	11	
O=C(Cn1cnc2scc(-c3ccc4ccccc4c3)c2c1=O)N/N=C/c1ccc(Cl)c(F)c1	inactive	inactive	inactive	inactive				
